Experimental data published in ChEMBL document CHEMBL1145247, “4-Alkyl and 4,4'-dialkyl 1,2-bis(4-chlorophenyl)pyrazolidine-3,5-dione derivatives as new inhibitors of bacterial cell wall biosynthesis” (Bioorg Med Chem Lett, 2005).
Converted amounts (≈) assume the structure as drawn.

Tests used:
[1] = molecular target: UDP-N-acetylglucosamine 1-carboxyvinyltransferase (Escherichia coli K-12, UniProt P0A749); experiment: Inhibitory concentration against MurA enzyme in Escherichia coli
In short: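 Enzyme preincubated with inhibitor 10 min at 37 °C before substrates were added. Reaction ran 30 min at 37 °C and was stopped with malachite green reagent (0.03% malachite green, 1.4% ammonium molybdate, 1.3 N HCl) for phosphate read-out.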

Escherichia coli [2] = experiment: Minimum inhibitory concentration against cell wall biosynthesis of Escherichia coli GC 4559; format: functional
In short: (§1)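 Broth microdilution per NCCLS M7-A3. Mueller–Hinton broth for staphylococci and enterococci, 2-fold serial dilutions of agent. Final inoculum 1–5 × 10^5 CFU/mL.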

[3] = molecular target: T1, UDP-N-acetylenolpyruvoylglucosamine reductase (Escherichia coli K-12, UniProt P08373); experiment: Inhibitory concentration against MurB enzyme in Escherichia coli
T1 sequence (P08373 whole entry): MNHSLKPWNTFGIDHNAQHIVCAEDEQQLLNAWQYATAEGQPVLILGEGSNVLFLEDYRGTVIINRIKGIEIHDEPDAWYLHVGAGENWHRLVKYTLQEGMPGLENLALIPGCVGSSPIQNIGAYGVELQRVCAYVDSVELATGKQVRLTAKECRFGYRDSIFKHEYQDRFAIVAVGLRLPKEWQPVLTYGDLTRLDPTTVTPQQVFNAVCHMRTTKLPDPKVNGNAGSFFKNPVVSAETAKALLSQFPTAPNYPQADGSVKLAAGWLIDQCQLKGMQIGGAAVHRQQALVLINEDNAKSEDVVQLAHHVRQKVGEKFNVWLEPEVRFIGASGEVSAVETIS
In short: (§2)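 Enzyme (20 nM) preincubated 20 min with inhibitor, then substrates added to final 50 µM EP-UNAG and 100 µM NADPH. Activity followed spectrophotometrically. At least six inhibitor concentrations between 1.5 and 50 µM per compound. IC50 from sigmoid Hill curve fit (0–100).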

Escherichia coli [4] = experiment: Minimal inhibitory concentration against Escherichia coli GC 4560 was determined; format: functional; in short: as §1
[5] = Minimum inhibitory concentration against cell wall biosynthesis of methicillin-susceptible Coagulase negative staphylococcus GC 646 (MSCNS); format: functional; in short: as §1
Escherichia coli [6] = experiment: Minimum inhibitory concentration against cell wall biosynthesis of Escherichia coli GC 4560; format: functional
Enterococcus faecalis [7] = experiment: Minimum inhibitory concentration against cell wall biosynthesis of vancomycin susceptible (ATCC) Enterococcus faecalis GC 4555; format: functional; in short: as §1
[8] = molecular target: T2, UDP-N-acetylenolpyruvoylglucosamine reductase (Staphylococcus aureus, UniProt P61431); experiment: Inhibitory concentration against MurB enzyme in Staphylococcus aureus; in short: as §2
T2 sequence (P61431 whole entry): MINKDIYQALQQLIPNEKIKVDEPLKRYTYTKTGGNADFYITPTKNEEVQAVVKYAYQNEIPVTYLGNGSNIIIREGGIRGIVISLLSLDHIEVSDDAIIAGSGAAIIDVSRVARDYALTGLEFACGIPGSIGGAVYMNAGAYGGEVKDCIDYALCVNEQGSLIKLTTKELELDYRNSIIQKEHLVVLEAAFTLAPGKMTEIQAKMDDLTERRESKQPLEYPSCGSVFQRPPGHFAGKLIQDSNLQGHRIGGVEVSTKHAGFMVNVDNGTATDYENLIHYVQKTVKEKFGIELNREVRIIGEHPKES

Staphylococcus aureus [9] = experiment: Minimum inhibitory concentration against cell wall biosynthesis of methicillin susceptible Staphylococcus aureus GC 4543; format: functional
In short: (§3)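 Broth microdilution per NCCLS M7-A3 in Mueller–Hinton broth, aerobic. Agents tested as 2-fold serial dilutions, with a final inoculum of 1–5 × 10^5 CFU/mL. Plates incubated 18–22 h at 35 °C in ambient air. MIC read as the endpoint.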

Staphylococcus aureus [10] = experiment: Minimal inhibitory concentration against methicillin susceptible Staphylococcus aureus was determined; Range = 25-50 uM; format: functional; in short: as §3
Enterococcus faecalis [11] = experiment: Minimal inhibitory concentration against vancomycin resistant Enterococcus faecalis was determined; Range = 25-50 uM; format: functional; in short: as §3
Staphylococcus aureus [12] = experiment: Minimal inhibitory concentration against methicillin resistant Staphylococcus aureus was determined; Range = 25-50 uM; format: functional; in short: as §3
Streptococcus pneumoniae [13] = experiment: Minimum inhibitory concentration against cell wall biosynthesis of penicillin resistant Streptococcus pneumoniae GC 1894 (PRSP); format: functional
In short: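 Broth microdilution per NCCLS M7-A3, using Mueller–Hinton broth supplemented with 5% sheep blood. Agents tested as 2-fold serial dilutions, with a final inoculum of 1–5 × 10^5 CFU/mL.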

Enterococcus faecalis [14] = experiment: Minimum inhibitory concentration against cell wall biosynthesis of vancomycin resistant Enterococcus faecalis GC 2242 (VRE); format: functional; in short: as §3
Enterococcus faecalis [15] = experiment: Minimal inhibitory concentration against vancomycin susceptible Enterococcus faecalis was determined; Range = 25-50 uM; format: functional; in short: as §3
Staphylococcus aureus [16] = experiment: Minimum inhibitory concentration against cell wall biosynthesis of methicillin resistant Staphylococcus aureus GC 1131; format: functional; in short: as §3
Streptococcus pneumoniae [17] = experiment: Minimum inhibitory concentration against cell wall biosynthesis of penicillin resistant Streptococcus pneumoniae GC 1894 (PRSP) in the presence of 4% bovine serum albumin; format: functional

Sequence of UDP-N-acetylglucosamine 1-carboxyvinyltransferase (P0A749 whole entry): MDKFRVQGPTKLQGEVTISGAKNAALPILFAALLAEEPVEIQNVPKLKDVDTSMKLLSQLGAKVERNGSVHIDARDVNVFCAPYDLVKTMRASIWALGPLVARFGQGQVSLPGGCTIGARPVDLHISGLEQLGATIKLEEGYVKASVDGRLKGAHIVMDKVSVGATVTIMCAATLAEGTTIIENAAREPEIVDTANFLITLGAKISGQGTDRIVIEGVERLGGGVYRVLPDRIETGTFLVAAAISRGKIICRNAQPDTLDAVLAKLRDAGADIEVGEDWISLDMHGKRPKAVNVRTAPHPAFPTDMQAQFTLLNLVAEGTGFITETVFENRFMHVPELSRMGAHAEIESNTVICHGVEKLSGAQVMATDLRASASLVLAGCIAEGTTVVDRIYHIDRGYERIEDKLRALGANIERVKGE

## N#Cc1ccccc1-c1ccc(CC2C(=O)N(c3ccc(Cl)cc3)N(c3ccc(Cl)cc3)C2=O)cc1
[1]
  IC50: > 50 µM
Escherichia coli [2]
  MIC: > 200 µM
[3]
  IC50: 11 µM
Escherichia coli [4]
  MIC: 25 µM (≈ 12.8 µg/mL)
[5]
  MIC: 6.25 µM (≈ 3.2 µg/mL)
Escherichia coli [6]
  MIC: 25 µM (≈ 12.8 µg/mL)
Enterococcus faecalis [7]
  MIC: 25 µM (≈ 12.8 µg/mL)
[8]
  IC50: 12 µM
Staphylococcus aureus [9]
  MIC: 6.25 µM (≈ 3.2 µg/mL)

## O=C1C(CCCCCCc2ccccc2)C(=O)N(c2ccc(Cl)cc2)N1c1ccc(Cl)cc1
Staphylococcus aureus [10]
  MIC: 50 µM (≈ 24.1 µg/mL)
Enterococcus faecalis [11]
  MIC: 50 µM (≈ 24.1 µg/mL)
Staphylococcus aureus [12]
  MIC: 50 µM (≈ 24.1 µg/mL)
[1]
  IC50: 34.9 µM
Streptococcus pneumoniae [13]
  MIC: 6.25 µM (≈ 3.01 µg/mL)
Enterococcus faecalis [14]
  MIC: 50 µM (≈ 24.1 µg/mL)
Enterococcus faecalis [15]
  MIC: 50 µM (≈ 24.1 µg/mL)
Escherichia coli [2]
  MIC: > 200 µM
[3]
  IC50: 8.9 µM
Staphylococcus aureus [16]
  MIC: 25 µM (≈ 12 µg/mL)
[5]
  MIC: 100 µM (≈ 48.1 µg/mL)
Streptococcus pneumoniae [17]
  MIC: > 200 µM
Escherichia coli [6]
  MIC: 200 µM (≈ 96.3 µg/mL)
Enterococcus faecalis [7]
  MIC: 50 µM (≈ 24.1 µg/mL)
[8]
  IC50: 12 µM
Staphylococcus aureus [9]
  MIC: 25 µM (≈ 12 µg/mL)

## O=C1N(c2ccc(Cl)cc2)N(c2ccc(Cl)cc2)C(=O)C1(CCCCCCc1ccccc1)CCCCCCc1ccccc1
[1]
  IC50: 9.9 µM
Streptococcus pneumoniae [13]
  MIC: 100 µM (≈ 64.2 µg/mL)
Enterococcus faecalis [14]
  MIC: 200 µM (≈ 128 µg/mL)
Escherichia coli [2]
  MIC: > 200 µM
[3]
  IC50: 7.2 µM
Staphylococcus aureus [16]
  MIC: > 200 µM
[5]
  MIC: > 200 µM
Streptococcus pneumoniae [17]
  MIC: > 200 µM
Escherichia coli [6]
  MIC: > 200 µM
Enterococcus faecalis [7]
  MIC: > 200 µM
[8]
  IC50: 8.2 µM
Staphylococcus aureus [9]
  MIC: 200 µM (≈ 128 µg/mL)

## O=C(CCC1C(=O)N(c2ccc(Cl)cc2)N(c2ccc(Cl)cc2)C1=O)c1ccc(F)cc1
[1]
  IC50: 46.9 µM
Streptococcus pneumoniae [13]
  MIC: 50 µM (≈ 23.6 µg/mL)
Enterococcus faecalis [14]
  MIC: 100 µM (≈ 47.1 µg/mL)
Escherichia coli [2]
  MIC: > 200 µM
[3]
  IC50: 13 µM
Staphylococcus aureus [16]
  MIC: 100 µM (≈ 47.1 µg/mL)
[5]
  MIC: 200 µM (≈ 94.3 µg/mL)
Streptococcus pneumoniae [17]
  MIC: > 200 µM
Escherichia coli [6]
  MIC: 200 µM (≈ 94.3 µg/mL)
Enterococcus faecalis [7]
  MIC: 100 µM (≈ 47.1 µg/mL)
[8]
  IC50: 18 µM
Staphylococcus aureus [9]
  MIC: 100 µM (≈ 47.1 µg/mL)

## O=C(CCCC1C(=O)N(c2ccc(Cl)cc2)N(c2ccc(Cl)cc2)C1=O)c1ccc(F)cc1
[1]
  IC50: 32.4 µM
Streptococcus pneumoniae [13]
  MIC: 12.5 µM (≈ 6.07 µg/mL)
Enterococcus faecalis [14]
  MIC: 50 µM (≈ 24.3 µg/mL)
Escherichia coli [2]
  MIC: > 200 µM
[3]
  IC50: 10 µM
Staphylococcus aureus [16]
  MIC: 50 µM (≈ 24.3 µg/mL)
[5]
  MIC: 100 µM (≈ 48.5 µg/mL)
Streptococcus pneumoniae [17]
  MIC: > 200 µM
Escherichia coli [6]
  MIC: 200 µM (≈ 97.1 µg/mL)
Enterococcus faecalis [7]
  MIC: 50 µM (≈ 24.3 µg/mL)
[8]
  IC50: 11 µM
Staphylococcus aureus [9]
  MIC: 50 µM (≈ 24.3 µg/mL)

## CCN(CCC1C(=O)N(c2ccc(Cl)cc2)N(c2ccc(Cl)cc2)C1=O)Cc1ccccc1
[1]
  IC50: > 50 µM
Streptococcus pneumoniae [13]
  MIC: 100 µM (≈ 48.2 µg/mL)
Enterococcus faecalis [14]
  MIC: 200 µM (≈ 96.5 µg/mL)
Escherichia coli [2]
  MIC: > 200 µM
[3]
  IC50: > 50 µM
Staphylococcus aureus [16]
  MIC: 200 µM (≈ 96.5 µg/mL)
[5]
  MIC: > 200 µM
Streptococcus pneumoniae [17]
  MIC: > 200 µM
Escherichia coli [6]
  MIC: > 200 µM
Enterococcus faecalis [7]
  MIC: > 200 µM
[8]
  IC50: > 50 µM
Staphylococcus aureus [9]
  MIC: > 200 µM
